# In PubChem BioAssay:
# The source made the active and inactive calls.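 How the source made its calls, unless noted: active means inhibition at or above 50% relative to wild type and mutant plate controls; inactive means inhibition below 50%.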
# Tests used:
# [1] = inhibitors of TNFa-induced NFkB p65 translocation, primary screen, imaging, HUVEC, MLSMR starter and 10KST1 sets (AID 438;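 active means inhibition above 20% together with a positive visual image hit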;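 further: compound added about 3h40 before a 20 min TNFalpha stimulation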;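 on inhibition: signal is the nuclear over cytoplasmic p65 intensity ratio per well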); conditions: HUVEC TNFa-induced p65 nuclear translocation; cell count: measured here: nuclei count (cytotoxicity indicator), at 2.08 µM; inhibition: at 2 µM, stronger effect = higher value, 0% TNFa-plus-vehicle, 100% no-TNFa wells
# [2] = inhibitors of E-selectin induction by TNFa, primary screen, imaging, HUVEC, immunofluorescence, MLSMR starter and 10KST1 sets (AID 487;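 active means visually confirmed hit in the image check and inhibition above 20%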;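 on inhibition: signal is fraction of cell area covered by stained E-selectin grains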;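 on nuclei count: 100% = median nuclei count of all wells on the same plate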); conditions: HUVEC TNFalpha-induced E-selectin immunofluorescence imaging, at 2 µM; inhibition: stronger effect = higher value; nuclei count: measured here: cell number, toxicity
# [3] = DUSP6 inhibitors restoring Erk phosphorylation by chemical complementation, primary imaging in DUSP6-transfected HeLa (AID 609;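 active means compounds giving at least 50% inhibition in the cell-based MKP-3 phosphatase rescue imaging test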;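 on inhibition: phospho-Erk level distribution per well compared with pooled transfected vehicle control wells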); conditions: HeLa MKP-3 transfected, phospho-Erk imaging KS statistic, at 10 µM, cells stimulated with TPA for 15 min
# [4] = molecular target: Dual specificity protein phosphatase 6 (Homo sapiens) (UniProt Q16828); experiment: as above; conditions: HeLa MKP-3 transfected, phospho-Erk imaging KS statistic; at 10 µM; stronger effect = higher value; cells stimulated with TPA for 15 min
# Chain of Dual specificity protein phosphatase 6 (Homo sapiens) (Q16828 whole entry, looked up): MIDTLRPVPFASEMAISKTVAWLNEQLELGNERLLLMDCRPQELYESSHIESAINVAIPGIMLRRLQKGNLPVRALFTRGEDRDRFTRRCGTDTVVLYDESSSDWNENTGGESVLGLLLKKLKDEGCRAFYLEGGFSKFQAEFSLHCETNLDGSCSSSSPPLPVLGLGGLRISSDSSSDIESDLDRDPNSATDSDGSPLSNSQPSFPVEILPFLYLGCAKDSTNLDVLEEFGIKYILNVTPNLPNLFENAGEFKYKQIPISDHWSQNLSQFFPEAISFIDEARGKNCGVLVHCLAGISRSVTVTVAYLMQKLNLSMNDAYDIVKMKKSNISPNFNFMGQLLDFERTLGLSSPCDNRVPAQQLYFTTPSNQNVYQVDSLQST
# [5] = molecular target: Voltage-gated potassium channel subunit beta-2 (Rattus norvegicus) (UniProt P62483); experiment: KvBeta enzyme negative modulators, primary screen, biochemical, NADPH fluorescence (AID 622;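 active means fluorescence slope higher than the sample average by over 3 SD, cut at about -0.22 in these data, passing the limit was not always enough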;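 further: slope of raw intensity against log time taken from 70 to 1610 s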); conditions: recombinant KvBeta, 4-cyanobenzaldehyde reduction, at 10 µM, stronger effect = higher value
# Chain of Voltage-gated potassium channel subunit beta-2 (Rattus norvegicus) (P62483 whole entry, looked up): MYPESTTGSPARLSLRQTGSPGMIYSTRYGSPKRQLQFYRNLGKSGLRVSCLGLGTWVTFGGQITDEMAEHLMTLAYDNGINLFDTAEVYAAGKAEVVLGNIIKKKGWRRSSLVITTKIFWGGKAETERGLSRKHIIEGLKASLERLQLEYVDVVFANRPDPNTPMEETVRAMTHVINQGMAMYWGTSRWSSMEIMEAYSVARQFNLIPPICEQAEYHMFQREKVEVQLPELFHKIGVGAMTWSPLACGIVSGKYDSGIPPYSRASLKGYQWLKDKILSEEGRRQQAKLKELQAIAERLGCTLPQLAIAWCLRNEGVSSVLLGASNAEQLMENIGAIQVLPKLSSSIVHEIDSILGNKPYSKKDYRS
# [6] = molecular target: Voltage-gated potassium channel subunit beta-2 (Rattus norvegicus) (UniProt P62483); experiment: KvBeta positive modulators, primary screen, biochemical, NADPH fluorescence (AID 623;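 active means NADPH fluorescence slope more negative than the mean of all samples by about 3 SD, 99.7% confidence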;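 further: fluorescence intensity change per second fitted from 20 to 320 s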); conditions: Recombinant KvBeta, NADPH fluorescence decrease slope, 10 min; at 10 µM; stronger effect = lower value
# [7] = molecular target: Muscarinic acetylcholine receptor M4 (Homo sapiens) (UniProt P08173); experiment: compounds altering M4/GIRK thallium flux, either direction, primary screen, M4 allosteric agonist project, cell-based, HEK293 M4/GIRK, BTC-AM (AID 625;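 active means fluorescence slope after compound addition differing from the mean of all tested samples at 99.7% confidence, mostly higher but some lower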;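 further: thallium influx through GIRK channels coupled to M4 in HEK293 cells with BTC-AM dye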); conditions: at 10 µM, actives lie on both sides
# Chain of Muscarinic acetylcholine receptor M4 (Homo sapiens) (P08173 whole entry, looked up): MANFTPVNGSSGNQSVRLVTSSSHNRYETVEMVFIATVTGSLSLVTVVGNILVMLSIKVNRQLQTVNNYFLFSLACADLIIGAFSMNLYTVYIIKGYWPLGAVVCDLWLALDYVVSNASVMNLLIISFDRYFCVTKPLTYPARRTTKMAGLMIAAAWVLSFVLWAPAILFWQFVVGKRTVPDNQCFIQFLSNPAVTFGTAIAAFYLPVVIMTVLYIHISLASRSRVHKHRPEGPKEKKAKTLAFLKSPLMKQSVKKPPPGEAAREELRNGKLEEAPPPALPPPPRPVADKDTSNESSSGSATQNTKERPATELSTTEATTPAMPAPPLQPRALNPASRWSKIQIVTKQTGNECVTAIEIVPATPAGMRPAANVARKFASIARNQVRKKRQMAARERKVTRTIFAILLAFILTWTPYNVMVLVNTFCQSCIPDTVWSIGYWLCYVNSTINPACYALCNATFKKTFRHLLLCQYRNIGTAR
# Summary of the method: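 Assay system: HEK293 cells with M4 receptor and GIRK channels / Controls: carbachol and DMSO controls / Schedule: 1 h dye loading, 2 min kinetic read / Technique: kinetic fluorescence with BTC-AM dye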
# [8] = inhibitors of larval lipid processing in zebrafish, primary screen, whole organism, PED6 fluorescence, gall bladder and intestine (AID 686;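 active means a full or partial loss of lipid-probe fluorescence in the fish gall bladder, intestine or both, judged by eye; inactive means no fluorescence loss, or compound toxic to the fish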;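 further: larvae 5 to 7 days old with five fish per well; signal comes from phospholipase A2 cleavage of quenched PED6 carried via bile; overnight exposure to compound and PED6 before scoring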); conditions: Zebrafish larvae PED6 lipid processing, fluorescence scoring; screened at 20 µM (by protocol)
# Summary of the method: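 Doses: 20 µM single dose. Test system: live zebrafish larvae aged 5-7 days, whole organism. Quantity: five larvae per well. Measured by: By-eye fluorescence microscopy. Reagent: ingested quenched lipid PED6 at 100 nM. Read-out: visual per-well fluorescence inhibition score. Times: overnight exposure of larvae to compound plus PED6.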
# [9] = inhibitors of Chlamydomonas gravitaxis, primary screen, whole organism, Chlamydomonas reinhardtii, WT vs cilia-less mutant, absorbance, 96-well (AID 463189); conditions: OD600 absorbance, 2 days, at 10 µM, stronger effect = higher value;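 further: 0% = wild type cc124 cells in DMSO and 100% = ciliumless bld1 mutant cells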
# [10] = measured here: cell density z-score
# [11] = measured here: nuclear c-Myc green intensity z-score
# [12] = measured here: nuclear pErk red intensity z-score, stronger effect = higher value
SMILES,cell count [1],inhibition [1],inhibition [2],nuclei count [2],"z-score [3, 10]","z-score [3, 11]","z-score [3, 12]",inhibition [4],fluorescence slope [5],NADPH fluorescence slope [6],fluorescence slope [7],outcome [8],inhibition [9]
O=C1CC(c2ccco2)CC(O)=C1C=NCCN1CCN(C2CC(=O)N(c3ccccc3)C2=O)CC1 (stereo not drawn),378,-0.3% (inactive),-133% (inactive),162%,-1.98,0.592,0.0438,-4.78% (inactive),-0.462 (inactive),-6e-05 (inactive),0.00456 (inactive),inactive,-7.38% (inactive)
COc1ccc2nc(/N=C(\N)NC(=O)C(C)(C)C)nc(C)c2c1,503,-6.3% (inactive),-18.6% (inactive),184%,0.367,-0.163,-0.285,9.91% (inactive),-0.361 (inactive),-3e-05 (inactive),0.00616 (inactive),inactive; toxic,2.17% (inactive)
Cc1ccc(-c2nn(CCC(=O)NCC3CCCO3)c(=O)c3ccccc23)cc1 (stereo not drawn),465,-2.6% (inactive),-99.3% (inactive),155%,-0.415,0.704,-0.137,-7.28% (inactive),-0.422 (inactive),-5.3e-05 (inactive),0.0051 (inactive),inactive,-0.115% (inactive)
Cn1ncc(N=Cc2c(O)ccc3ccccc23)c1C(=O)N1CCOCC1,713,-2.5% (inactive),-43.6% (inactive),175%,0.977,0.19,0.26,3.97% (inactive),-0.482 (inactive),-9.8e-05 (inactive),0.00513 (inactive),inactive,11.5% (inactive)
c1ccc2c(c1)CCN(c1ncnc3c1[nH]c1ccccc13)C2,585,-19.2% (inactive),-59.1% (inactive),172%,0.335,-1.2,1.56,-4.59% (inactive),-0.388 (inactive),-1.5e-05 (inactive),0.00488 (inactive),inactive,42.6% (inactive)
CC1(C)CC(=O)C(C=NCCN2CCN(CCc3ccccc3)CC2)=C(O)C1,367,-0.8% (inactive),-22.3% (inactive),94.1%,-1.16,0.888,-1.15,-2.69% (inactive),-0.506 (inactive),1.2e-05 (inactive),0.00481 (inactive),inactive,-9.36% (inactive)
O=C(O)c1cc2cccc(S(=O)(=O)N3CCOCC3)c2cc1O,655,-1.8% (inactive),-122% (inactive),164%,-0.358,0.0278,-2.77,-9.66% (inactive),-0.0405 (active),-1e-05 (inactive),0.00567 (inactive),inactive,-7.07% (inactive)
CN(Cc1ccccc1)c1ncnc2ccc(Br)cc12,591,-9.8% (inactive),-5.2% (inactive),116%,-0.293,-0.951,0.281,2.92% (inactive),-0.517 (inactive),-8e-05 (inactive),0.00669 (inactive),inactive,18.9% (inactive)
N#Cc1nc(COc2ccc(Br)cc2)oc1N1CCN(Cc2ccccc2)CC1,444,2% (inactive),-74.5% (inactive),138%,0.98,0.14,-0.518,12.7% (inactive),-0.444 (inactive),-2.9e-05 (inactive),0.00951 (inactive),inactive,12.9% (inactive)
CCOC(=O)C1=C(N)n2c(s/c(=C\c3ccco3)c2=O)=C(C(=O)OC(C)C)C1c1ccco1 (stereo not drawn),383,-7.4% (inactive),-126% (inactive),166%,0.588,-1.67,1.18,-4.59% (inactive),-0.46 (inactive),-7.4e-05 (inactive),0.00444 (inactive),inactive,27.2% (inactive)
CC1(C)Cc2c(c(N3CCOCC3)nc3snc(Br)c23)CO1,489,-4.5% (inactive),-99.5% (inactive),130%,-1.77,2.53,-2.36,5.42% (inactive),-0.502 (inactive),-1.8e-05 (inactive),0.00473 (inactive),inactive,2.33% (inactive)
COc1cccc(NC(=O)c2cc(C(=O)Nc3cccc(OC)c3)n(C)n2)c1,589,5.1% (inactive),-73.5% (inactive),108%,-0.897,0.197,0.57,1.12% (inactive),-0.504 (inactive),-3.5e-05 (inactive),0.00667 (inactive),inactive,-5.34% (inactive)
CC(C)c1nc(NCCN2CCOCC2)c(C#N)c2c1COC(C)(C)C2,401,-10.6% (inactive),-276% (inactive),186%,-0.66,-0.209,1.4,-0.584% (inactive),-0.473 (inactive),-0.000118 (inactive),0.00407 (inactive),inactive,71.3% (active)
CCOC(=O)c1c(NC(=O)CN2CCOCC2)sc2c1CC(C)(C)OC2,525,-12.5% (inactive),-92.8% (inactive),146%,0.295,-0.682,-0.184,3.49% (inactive),-0.465 (inactive),-4.6e-05 (inactive),0.00443 (inactive),inactive,-12.3% (inactive)
Cn1c(=O)c2c3c(sc2n2c(SCC(=O)c4ccccc4)nnc12)COC(C)(C)C3,532,-12.7% (inactive),44.5% (inactive),48.5%,0.653,-0.107,-0.293,9.07% (inactive),-0.511 (inactive),1.2e-05 (inactive),0.00374 (inactive),inactive,35.1% (inactive)
CCCC(C)n1[nH]c(=O)cc1N (stereo not drawn),395,-2.2% (inactive),-101% (inactive),137%,1.2,-1.78,-0.211,30.7% (inactive),-0.46 (inactive),-0.000101 (inactive),0.00418 (inactive),inactive,27.7% (inactive)
COc1ccc2[nH]c(C)c(C(=O)CN3CCOCC3)c2c1,640,7.2% (inactive),-85.7% (inactive),184%,-1.08,1.22,0.499,-1.98% (inactive),-0.466 (inactive),-6.6e-05 (inactive),0.00952 (inactive),inactive,13.2% (inactive)
CCN1CCc2c(C#N)c(N3CCCCC3)nc(N3CCOCC3)c2C1,567,-7.1% (inactive),-95.8% (inactive),149%,0.15,-1.22,1.09,-2.09% (inactive),-0.46 (inactive),-7.6e-05 (inactive),0.00491 (inactive),inactive,20.3% (inactive)
CCOC(=O)C1=C(N)n2c(s/c(=C\c3cccnc3)c2=O)=C(C(=O)OC)C1c1cccnc1 (stereo not drawn),326,-14.1% (inactive),-129% (inactive),110%,-0.584,1.82,-0.0878,-2.59% (inactive),-0.501 (inactive),1.7e-05 (inactive),0.00354 (inactive),inactive,-3.27% (inactive)
CC1(C)C2CCC1(C)C(NC(=O)CCN1CCCCC1)C2 (stereo not drawn),570,-3.7% (inactive),-89.2% (inactive),163%,0.233,1.96,0.463,5.95% (inactive),-0.4 (inactive),-4.2e-05 (inactive),0.00508 (inactive),inactive,55.5% (active)
CCOc1ccc(NC(=O)CSC2=C(C#N)C(c3ccc4c(c3)OCO4)CC(=O)N2)cc1 (stereo not drawn),639,0.6% (inactive),75.3% (inactive),140%,0.00899,-0.0485,-0.833,-6.06% (inactive),-0.47 (inactive),-5.2e-05 (inactive),0.00582 (inactive),inactive,14.4% (inactive)
